Results from PubChem BioAssay AID1656 (Sanford-Burnham Center for Chemical Genomics, 2009).
Hit rate of the full screen: of about 240,000 compounds, about 950 (0.4%) were called active.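 Rule for the calls: active = lipid droplet intensity inhibited by at least 50%, with more than 500 cells counted; inconclusive = wells with under 300 cells, treated as cytotoxic; inactive = the rest.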 What follows is part of a selection rich in actives, with near analogues and random picks from the rest.

Assay: oleate-induced lipid droplet accumulation in AML12 cells – imaging, high-throughput imaging, BODIPY stain, primary screen (AID 1656);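 for cell count: cells counted across two imaged fields per well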
Details: AML12 mouse hepatocytes, oleate lipid droplets, at 6.5 µM; cell count: measured here: cell count, cytotoxicity flag; inhibition: stronger effect = higher value
How it was run: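 material = mouse AML12 hepatocyte cell line, fixed after treatment | also added = 100 µM oleic acid challenge | doses = compound at 6.5 µM only | schedule = overnight exposure | technique = Image-based BODIPY and DAPI two-channel analysis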

Structure (SMILES)	cell count [cells]	inhibition
O=[N+]([O-])c1cc(C(F)(F)F)ccc1NN=C1CCCC1	631	1.6% (inactive)
O=C(NCC(=O)N1CCN(c2ccccc2O)CC1)c1ccc2ccccc2c1	679	-1.6% (inactive)
Cc1cc(-n2nc(C)cc2C)n2nc(C)c(-c3ccccc3)c2n1	801	10% (inactive)
CN(CC1CCCN(CCc2cccc(C(F)(F)F)c2)C1)C(=O)c1ccc2nc[nH]c2c1 (centres undefined)	744	-11.4% (inactive)
COc1cc(/C=N/NC(=O)Nc2ccccc2)ccc1OCCOc1ccccc1C	674	94.6% (active)
CCOc1ccc(NC(=O)CCCCCN2C(=O)[C@@H]3Cc4ccccc4CN3C2=O)cc1	676	11.7% (inactive)
COCCCNC(=O)CN1C(=O)CSc2ccc(S(=O)(=O)N3CCOCC3)cc21	798	59.7% (active)
COc1cc2ccccc2cc1C(=O)Nc1ccc(N2CCOCC2)cc1	835	-4.2% (inactive)
Cc1nc2cc(C(F)(F)F)ccc2n1CCNc1nc(-c2cc(Cl)c(N)c(Cl)c2)cs1	750	8.1% (inactive)
CC(C)c1nc(SCC(=O)Nc2cccc(C(=O)O)c2)c2c3c(sc2n1)CCCC3	835	-26% (inactive)
O=C(CSc1nc2nccnc2c(=O)n1Cc1cccs1)Nc1ccccc1F	782	2.9% (inactive)
CCCc1ccc(-c2csc(NC(=O)Cc3cccs3)n2)cc1	774	71% (active)
CCC(C(=O)NC1CCCCC1)N(C(=O)c1snc(C(N)=O)c1N)c1ccc(OC)cc1OC (centres undefined)	820	-0.1% (inactive)
CC(NC(=O)c1ccccc1C(=O)O)c1ccc(-n2ccnc2)cc1 (centres undefined)	807	2.2% (inactive)
CC(C)c1ccc(NC2CCCN(C(=O)c3ccncc3)C2)cc1 (centres undefined)	631	-2.4% (inactive)
O=C(C1CCCN(S(=O)(=O)c2ccc([N+](=O)[O-])cc2)C1)N1CCCCC1 (centres undefined)	814	0.4% (inactive)
Cc1ccc(NC(=O)O/N=C/c2cccc([N+](=O)[O-])c2)cc1	427	-4.6% (inactive)
COc1cc(/C=C/C(=O)N2CCc3ccccc3C2)cc(OC)c1OC	825	0% (inactive)
O=C(N/C(=C\c1ccc([N+](=O)[O-])cc1)C(=O)N1CCOCC1)c1cccc(Br)c1	652	-42.9% (inactive)
CCCSc1nc2sc3c(c2c(=O)n1-c1ccc(OC)cc1)CCN(C)C3	816	11.2% (inactive)
COc1ccc(NC(=O)CN2C(=O)CSc3ccc(S(=O)(=O)N4CCC(C)CC4)cc32)cc1	698	-8.1% (inactive)
CC(C)(COC(=O)Nc1ccccc1)COC(=O)Nc1ccccc1	842	2% (inactive)
COc1ccc(OC)c(-c2csc(-c3cccs3)n2)c1	816	69.1% (active)
Cc1cc(N2CCCC2)n2nc(C)c(-c3ccccc3)c2n1	697	51.4% (active)
CN(CC1CCCO1)S(=O)(=O)c1ccc(C(=O)Nc2ccc([N+](=O)[O-])cc2)cc1 (centres undefined)	854	0.6% (inactive)
CC(C)(C)NS(=O)(=O)c1ccc(NC(=O)C2CCCO2)cc1 (centres undefined)	829	2.6% (inactive)

Structure (SMILES)	cell count [cells]	inhibition
COc1ccc(-c2nonc2NC(=O)c2oc3ccc(F)cc3c2C)cc1OC	738	39.5% (inactive)
COc1ccc(-c2csc(NC(=O)CCCc3cccs3)n2)cc1	687	-3.2% (inactive)
CCOC(=O)c1cccc(NC(=O)CCc2nnc3ccc(N4CCOCC4)nn23)c1	652	-5.8% (inactive)
COc1ccc(/C=N/NC(=O)c2ccccc2)cc1OS(=O)(=O)c1ccccc1	657	-6% (inactive)
COc1ccccc1CNC(=O)C1CCN(S(=O)(=O)c2ccc3c(c2)CC(C)N3C(=O)C2CC2)CC1 (centres undefined)	719	-4.5% (inactive)
CCOc1ccc(CCNC(=O)C(CC)n2nc(C)n3c(cc4sccc43)c2=O)cc1OCC (centres undefined)	786	85.5% (active)
COc1ccc(/C=C(\NC(=O)c2ccc(OCC(C)C)cc2)C(=O)OCc2ccco2)cc1	607	74.3% (active)
COc1ccc(C(=O)Nc2ccccc2C(=O)NCc2ccco2)cc1	738	-20.2% (inactive)
Cn1c(=O)cc(SCC(=O)N2CCCC2)c2cc(Cl)ccc21	775	9% (inactive)
CCC(C(=O)NCc1ccc(OC)cc1)n1nc(C)n2c(cc3occc32)c1=O (centres undefined)	780	-2.7% (inactive)
COc1ccc(Oc2cn[nH]c2-c2ccc(OC)cc2O)cc1	836	-10.9% (inactive)
COc1ccc(C(=O)N2CCCCC2C(=O)Nc2ccc(-n3nc(C)cc3C)cc2)o1 (centres undefined)	694	-12.1% (inactive)
CCCN1CCn2c3c(c4cc(Br)ccc42)CCCC31 (centres undefined)	795	-5.9% (inactive)
COc1cccc(CNC(=O)Cn2c(=O)oc3cc(S(=O)(=O)N4CCCCC4)ccc32)c1	692	25.1% (inactive)
COc1ccc(/C=C(/NC(=O)c2ccco2)C(=O)Nc2ccc(C(C)=O)cc2)cc1	829	8.8% (inactive)
CC(Cc1cccs1)N(Cc1ccc(Cl)cc1)C(=O)c1ccncc1 (centres undefined)	838	-16% (inactive)
CCC(=O)N1CCN(c2ccccc2NC(=O)COc2cccc(C)c2C)CC1	823	-15% (inactive)
CC(Nc1nc(C(F)(F)F)nc2ccccc12)c1cccs1 (centres undefined)	808	-12.3% (inactive)
O=C(Nc1ccccc1C(=O)Nc1ccncc1)c1ccc([N+](=O)[O-])cc1	805	10.9% (inactive)
CC(=O)c1ccc(N2CCN(C(=O)C3CCN(S(=O)(=O)c4ccc5c(c4)CC(C)N5C(=O)C4CC4)CC3)CC2)cc1 (centres undefined)	672	-0.3% (inactive)
C(=N\N1CCN(c2ccccn2)CC1)/C1=C(N2CCOCC2)C(=C/c2ccccc2)/CC1	680	-4.6% (inactive)
CCOC(=O)C1=C(CC)OC(N)=C(C#N)C1c1ccc(F)cc1F (centres undefined)	769	70.2% (active)
CCOc1ccc(CCNC(=O)CSc2cc(=O)n(C)c3ccc(Cl)cc23)cc1OCC	659	93.9% (active)
Cc1cccc(NC(=O)c2ccc(S(=O)(=O)N(C)CC3CCCO3)cc2)c1C (centres undefined)	678	-9.6% (inactive)
CCOc1ccc(CCNC(=O)C2=C(C)C(=O)OC23CCC(C)CC3)cc1OCC (centres undefined)	788	17.6% (inactive)
COc1ccc(C(=O)NC2CCCc3c2cnn3-c2cccc(C)c2C)c(OC)n1 (centres undefined)	767	-1.4% (inactive)
